Reference: ChEMBL document CHEMBL1275435, “A naturally occurring proline-to-alanine amino acid change in Fks1p in Candida parapsilosis, Candida orthopsilosis, and Candida metapsilosis accounts for reduced echinocandin susceptibility” (Antimicrob Agents Chemother, 2008)
≈ marks a conversion by molar mass, not a printed value. *1 amine or outer side, *2 acyl side, *3 side chain or, on linkers, in order; H or OH if unused. Where a SMILES comes first, the peptide text is derived from it. Bridges are numbered along the chain shown (N, C = ends). [ ]: non-standard residue; d: D form. The star is where a group is joined. pTerphenylCO(4''-OnC5H11) = CCCCCOc1ccc(-c2ccc(-c3ccc(C(=O)*)cc3)cc2)cc1; Orn(4R-OH,5R-OH) = O=C([C@H](C[C@@H](O)[C@@H](O)N[*:3])N[*:1])[*:2]; hTyr(3S-OH,4S-OH) = N[C@H](C(=O)O)[C@H](O)[C@@H](O)c1ccc(O)cc1; Pro(3S-OH,4S-Me) = C[C@H]1CN[C@H](C(=O)O)[C@H]1O; Hyp = O=C(O)[C@@H]1C[C@@H](O)CN1

Key:
[1] = Inhibition of Candida parapsilosis H4 glucan synthase assessed as [3H]UDPG incorporation
In short: (§1)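 Cells were grown with vigorous shaking at 30°C to early stationary phase in YPD. Membrane GS was partially purified by product entrapment, using 10-fold more cells for low-activity strains. The polymerization assay was started by adding GS, with drug serially diluted from 0.01 to 10,000 ng/ml. Reactions ran 60 min at 25°C and were stopped on ice. IC50 came from sigmoidal variable-slope fits, as arithmetic means ± SD of three repetitions on three days.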

Candida parapsilosis [2] = assay: Antifungal activity against Candida parapsilosis ATCC 22019 by CLSI method; format: functional; details: Lodderomyces parapsilosis
[3] = Inhibition of Candida albicans Sc5314 glucan synthase assessed as [3H]UDPG incorporation; in short: as §1
Candida parapsilosis [4] = assay: Antifungal activity against Candida parapsilosis H5 by CLSI method; format: functional; details: Lodderomyces parapsilosis
[5] = Inhibition of Candida glabrata T51916 glucan synthase assessed as [3H]UDPG incorporation; set-up: species or system Nakaseomyces glabratus; in short: as §1
Nakaseomyces glabratus [6] = assay: Antifungal activity against Candida glabrata T51916 by CLSI method; format: functional
[7] = Inhibition of Candida parapsilosis H5 glucan synthase assessed as [3H]UDPG incorporation; in short: as §1
Candida albicans [8] = assay: Antifungal activity against Candida albicans ATCC 90028 by CLSI method; format: functional
Saccharomyces cerevisiae [9] = assay: Antifungal activity against Saccharomyces cerevisiae BY4742-FKS1P649A mutant by CLSI method; format: functional
In short: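 Broth microdilution following CLSI M27-A2, run in YPD broth (1% yeast extract, 2% Bacto peptone, 2% dextrose). MICs are geometric means of at least three repetitions on three separate days.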

[10] = Inhibition of Candida metapsilosis 960161 glucan synthase assessed as [3H]UDPG incorporation; in short: as §1
[11] = Inhibition of Saccharomyces cerevisiae BY4742-FKS1P649A mutant glucan synthase assessed as [3H]UDPG incorporation; in short: as §1
Candida albicans [12] = assay: Antifungal activity against Candida albicans Sc5314 by CLSI method; format: functional
Candida orthopsilosis [13] = assay: Antifungal activity against Candida orthopsilosis H10 by CLSI method; format: functional; details: Lodderomyces orthopsilosis
[14] = Inhibition of Saccharomyces cerevisiae BY4742 glucan synthase assessed as [3H]UDPG incorporation; in short: as §1
[15] = Inhibition of Candida albicans ATCC 36082 glucan synthase assessed as [3H]UDPG incorporation; in short: as §1
Candida orthopsilosis [16] = assay: Antifungal activity against Candida orthopsilosis 981224 by CLSI method; format: functional; details: Lodderomyces orthopsilosis
Candida albicans [17] = assay: Antifungal activity against Candida albicans ATCC 36082 by CLSI method; format: functional
Candida metapsilosis [18] = assay: Antifungal activity against Candida metapsilosis am-2006-0113 by CLSI method; format: functional; details: Lodderomyces metapsilosis
[19] = Inhibition of Candida albicans M122 glucan synthase assessed as [3H]UDPG incorporation; in short: as §1
[20] = Inhibition of Candida glabrata ATCC 90030 glucan synthase assessed as [3H]UDPG incorporation; set-up: species or system Nakaseomyces glabratus; in short: as §1
Candida metapsilosis [21] = assay: Antifungal activity against Candida metapsilosis 960161 by CLSI method; format: functional; details: Lodderomyces metapsilosis
Saccharomyces cerevisiae [22] = assay: Antifungal activity against FKS1 deficient Saccharomyces cerevisiae BY4742 by CLSI method; format: functional
[23] = Inhibition of Candida orthopsilosis 981224 glucan synthase assessed as [3H]UDPG incorporation; in short: as §1
[24] = Inhibition of Candida orthopsilosis H10 glucan synthase assessed as [3H]UDPG incorporation; in short: as §1
[25] = Inhibition of Candida parapsilosis ATCC 22019 glucan synthase by assessed as [3H]UDPG incorporation; in short: as §1
[26] = Inhibition of Candida metapsilosis am-2006-0113 glucan synthase assessed as [3H]UDPG incorporation; in short: as §1
Candida parapsilosis [27] = assay: Antifungal activity against Candida parapsilosis H4 by CLSI method; format: functional; details: Lodderomyces parapsilosis
Saccharomyces cerevisiae [28] = assay: Antifungal activity against Saccharomyces cerevisiae BY4742 by CLSI method; format: functional
Nakaseomyces glabratus [29] = assay: Antifungal activity against Candida glabrata ATCC 90030 by CLSI method; format: functional
Candida albicans [30] = assay: Antifungal activity against Candida albicans M122 by CLSI method; format: functional
[31] = Inhibition of Candida albicans ATCC 90028 glucan synthase assessed as [3H]UDPG incorporation; in short: as §1

Structure (SMILES): CCCCCOc1ccc(-c2ccc(-c3ccc(C(=O)N[C@H]4C[C@@H](O)[C@@H](O)NC(=O)[C@@H]5[C@@H](O)[C@@H](C)CN5C(=O)[C@H]([C@@H](C)O)NC(=O)[C@H]([C@H](O)[C@@H](O)c5ccc(O)cc5)NC(=O)[C@@H]5C[C@@H](O)CN5C(=O)[C@H]([C@@H](C)O)NC4=O)cc3)cc2)cc1 [ANIDULAFUNGIN] ({pTerphenylCO(4''-OnC5H11)}-[Orn(4R-OH,5R-OH)]T[Hyp][hTyr(3S-OH,4S-OH)]T[Pro(3S-OH,4S-Me)]; lactam 1-C)
- IC50 [1]: 110.12 ng/mL (≈ 0.0966 µM)
- Ki [1]: 368.5 ng/mL (≈ 0.323 µM)
- MIC (Candida parapsilosis [2]): 1.1 µg/mL (≈ 0.965 µM)
- IC50 [3]: 0.89 ng/mL (≈ 0.000781 µM)
- Ki [3]: 1.33 ng/mL (≈ 0.00117 µM)
- MIC (Candida parapsilosis [4]): 1.59 µg/mL (≈ 1.39 µM)
- IC50 [5]: 206.86 ng/mL (≈ 0.181 µM)
- Ki [5]: 712 ng/mL (≈ 0.624 µM)
- MIC (Nakaseomyces glabratus [6]): 1.59 µg/mL (≈ 1.39 µM)
- IC50 [7]: 237.07 ng/mL (≈ 0.208 µM)
- Ki [7]: 431.67 ng/mL (≈ 0.379 µM)
- MIC (Candida albicans [8]): 0.02 µg/mL (≈ 0.0175 µM)
- MIC (Saccharomyces cerevisiae [9]): 0.5 µg/mL (≈ 0.438 µM)
- IC50 [10]: 133.3 ng/mL (≈ 0.117 µM)
- Ki [10]: 129 ng/mL (≈ 0.113 µM)
- IC50 [11]: 1663 ng/mL (≈ 1.46 µM)
- Ki [11]: 2374 ng/mL (≈ 2.08 µM)
- MIC (Candida albicans [12]): 0.08 µg/mL (≈ 0.0702 µM)
- MIC (Candida orthopsilosis [13]): 0.79 µg/mL (≈ 0.693 µM)
- IC50 [14]: 107.37 ng/mL (≈ 0.0942 µM)
- Ki [14]: 68.95 ng/mL (≈ 0.0605 µM)
- IC50 [15]: 1.83 ng/mL (≈ 0.0016 µM)
- Ki [15]: 0.63 ng/mL (≈ 0.000553 µM)
- MIC (Candida orthopsilosis [16]): 1.26 µg/mL (≈ 1.11 µM)
- MIC (Candida albicans [17]): 0.02 µg/mL (≈ 0.0175 µM)
- MIC (Candida metapsilosis [18]): 0.63 µg/mL (≈ 0.553 µM)
- IC50 [19]: 530.13 ng/mL (≈ 0.465 µM)
- Ki [19]: 646 ng/mL (≈ 0.567 µM)
- IC50 [20]: 3.77 ng/mL (≈ 0.00331 µM)
- MIC (Candida metapsilosis [21]): 0.79 µg/mL (≈ 0.693 µM)
- MIC (Saccharomyces cerevisiae [22]): 0.015 µg/mL (≈ 0.0132 µM)
- IC50 [23]: 141.9 ng/mL (≈ 0.124 µM)
- Ki [23]: 46.5 ng/mL (≈ 0.0408 µM)
- IC50 [24]: 163.17 ng/mL (≈ 0.143 µM)
- Ki [24]: 111 ng/mL (≈ 0.0973 µM)
- IC50 [25]: 442.03 ng/mL (≈ 0.388 µM)
- Ki [25]: 639.5 ng/mL (≈ 0.561 µM)
- IC50 [26]: 126.4 ng/mL (≈ 0.111 µM)
- Ki [26]: 41.4 ng/mL (≈ 0.0363 µM)
- MIC (Candida parapsilosis [27]): 2.24 µg/mL (≈ 1.96 µM)
- MIC (Saccharomyces cerevisiae [28]): 0.03 µg/mL (≈ 0.0263 µM)
- MIC (Nakaseomyces glabratus [29]): 0.05 µg/mL (≈ 0.0438 µM)
- MIC (Candida albicans [30]): 0.15 µg/mL (≈ 0.132 µM)
- IC50 [31]: 1.63 ng/mL (≈ 0.00143 µM)
- Ki [31]: 1.43 ng/mL (≈ 0.00125 µM)
